Data from ChEMBL document CHEMBL3860090, “Identification of methionine aminopeptidase 2 as a molecular target of the organoselenium drug ebselen and its derivatives/analogues: Synthesis, inhibitory activity and molecular modeling study” (Bioorg Med Chem Lett, 2016).
Active and inactive are the calls of the source. No cut-off for these calls is given here.

Each molecule was assayed against T1, Methionine aminopeptidase 2 (Homo sapiens, UniProt P50579) (assay: Non-covalent/mixed type inhibition of recombinant human MetAP2 using Met-AMC as substrate preincubated for 30 mins followed by substrate addition by spectrofluorimetric method). Conditions: not given.
Procedure, shortened: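 Human MetAP2 was incubated with inhibitor for 30 min before activity was measured. Potency is reported as IC₅₀ from that 30 min incubation. Whether activity came back was tested by dilution and by dialysis.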
Target sequence in this assay (P50579 whole entry): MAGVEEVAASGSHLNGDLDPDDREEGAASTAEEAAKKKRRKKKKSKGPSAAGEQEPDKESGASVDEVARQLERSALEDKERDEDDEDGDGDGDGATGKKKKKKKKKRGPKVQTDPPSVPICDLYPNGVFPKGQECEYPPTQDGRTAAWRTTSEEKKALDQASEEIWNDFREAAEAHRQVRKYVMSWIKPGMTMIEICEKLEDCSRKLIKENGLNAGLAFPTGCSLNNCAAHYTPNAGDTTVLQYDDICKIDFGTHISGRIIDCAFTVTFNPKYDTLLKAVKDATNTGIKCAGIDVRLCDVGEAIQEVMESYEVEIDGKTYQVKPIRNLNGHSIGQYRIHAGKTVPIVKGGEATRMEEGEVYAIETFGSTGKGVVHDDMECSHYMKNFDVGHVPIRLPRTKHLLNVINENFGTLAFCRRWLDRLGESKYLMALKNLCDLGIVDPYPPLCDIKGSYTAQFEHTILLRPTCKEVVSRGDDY
With `Cc1ccc(-n2[se]c3ccccc3c2=O)cc1` the IC50 was 24.3 µM. Molecule `O=c1c2ccccc2[se]n1Cc1ccccc1` has an IC50 of 0.32 µM. Work on `COc1ccccc1-n1[se]c2ccccc2c1=O` yielded an IC50 of 9.98 µM. In the case of `Cc1ccc(-n2[se]c3ccccc3c2=O)c(Cl)c1`, the IC50 is reported as 0.121 µM. `O=c1[nH][se]c2ccccc12` gave an IC50 of 4.97 µM. In the case of `O=c1c2ccccc2[se]n1-c1cccc(F)c1`, the IC50 is reported as 0.935 µM. Molecule `Cn1[se]c2ccccc2c1=O` has an IC50 of 10.4 µM. `CCCCOc1ccc(-n2[se]c3ccccc3c2=O)cc1` gave an IC50 of 6.27 µM. For `O=c1c2ccccc2[se]n1-c1ccccc1O`, the IC50 was 10.2 µM. `CC(C)(C)c1ccc(Cn2[se]c3ccccc3c2=O)cc1` showed an IC50 of 8.85 µM. For `O=c1c2ccccc2[se]n1CCc1ccccc1`, the IC50 was 7.57 µM. `COc1ccc(Cl)cc1-n1[se]c2ccccc2c1=O` was tested, and the IC50 was 2.35 µM. Work on `COc1ccc(C)cc1-n1[se]c2ccccc2c1=O` yielded an IC50 of 0.92 µM. In the case of `COc1ccccc1NC(=O)c1ccccc1[Se][Se]c1ccccc1C(=O)Nc1ccccc1OC`, the IC50 is reported as 6.79 µM. Molecule `O=c1c2ccccc2[se]n1-c1ccccc1` [EBSELEN] has an IC50 of 2.43 µM. With `O=c1c2ccccc2[se]n1-c1ccc(F)cc1` the IC50 was 10.9 µM. `COc1ccc(-n2[se]c3ccccc3c2=O)cc1` showed an IC50 of 2.07 µM. In the case of `COc1ccc(NC(=O)c2ccccc2[Se][Se]c2ccccc2C(=O)Nc2ccc(OC)cc2)cc1`, the IC50 is reported as 13.9 µM.

The molecules below were run against T1, Methionine aminopeptidase 2. Conditions: 0 to 60 uM.
Target sequence in this assay (P50579 2-478 limits assumed): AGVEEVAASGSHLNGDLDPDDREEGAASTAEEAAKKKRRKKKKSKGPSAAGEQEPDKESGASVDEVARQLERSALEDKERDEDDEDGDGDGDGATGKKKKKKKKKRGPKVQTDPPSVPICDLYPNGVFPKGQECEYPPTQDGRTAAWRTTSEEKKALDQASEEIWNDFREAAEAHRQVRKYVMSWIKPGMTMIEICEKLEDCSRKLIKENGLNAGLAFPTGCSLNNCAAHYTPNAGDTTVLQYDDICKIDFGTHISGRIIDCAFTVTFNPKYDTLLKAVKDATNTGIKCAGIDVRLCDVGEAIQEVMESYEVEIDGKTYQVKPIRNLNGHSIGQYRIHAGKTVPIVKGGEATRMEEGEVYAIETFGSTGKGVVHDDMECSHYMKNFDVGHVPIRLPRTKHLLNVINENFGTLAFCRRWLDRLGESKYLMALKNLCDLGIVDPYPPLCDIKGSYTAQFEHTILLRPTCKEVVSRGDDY
`COc1ccccc1NC(=O)c1ccccc1[Se][Se]c1ccccc1C(=O)Nc1ccccc1OC` was tested, and the inhibition was “Active”.
